KCNQ1 act – potentiators or activators of KCNQ1 channel, primary screen, cell-based, thallium flux, high-throughput; Potassium voltage-gated channel subfamily KQT member 1 (Homo sapiens), P51787; CHO-K1 KCNQ1, thallium flux FluxOR fluorescence; active compounds read high; B-score at 10 µM; 310,000 compounds, 0.35% hits; AID 2648, 2010;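 active = fluorescence ratio B-score, a plate-corrected score, at least three library SD, with initial intensity B-score within 5 SD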
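Assay system: CHO-K1 cells stably expressing KCNQ1; Medium: assay buffer with matched DMSO; Also added: K+/Tl+ depolarizing stimulus; Dosing: single dose; Timing: dye 90 min, compound 20 min, room temperature; Measured by: kinetic FluxOR thallium fluorescence, 10-s 1-Hz baseline, 110-s post-stimulus read; Read-out: peak-minus-minimum fluorescence over initial fluorescence, negative-control normalized, B-scored.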
KCNK9 block – KCNK9 potassium channel inhibitors, primary screen, HEK293 cells, thallium flux; Potassium channel subfamily K member 9 (Homo sapiens), Q9NPC2; 310,000 compounds, 1.2% hits; FluxOR thallium flux fluorescence; active compounds read low; B-score at 10 µM; AID 488922, 2010;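 active = ratio B-score over 3 SD below the library mean, with starting fluorescence within 5 SD of its mean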;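 also: negative B-score means less thallium flux so channel inhibition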
KCNQ1 inh – inhibitors of human KCNQ1 channel, primary screen, cell-based, thallium flux, high-throughput | CHO-K1 KCNQ1, FluxOR thallium flux fluorescence; active compounds read high | 310,000 compounds, 1.3% hits | B-score at 10 µM | Potassium voltage-gated channel subfamily KQT member 1 (Homo sapiens), P51787 | AID 2642, 2010;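 active = compounds whose thallium flux B-score, printed positive for inhibition, exceeds three library SD while starting fluorescence stays within three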;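 also: channel opened by potassium depolarization with thallium stimulus after 20 min compound exposure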
hERG rescue – hERG rescue from dofetilide block, primary screen, cell-based, CHO-hERG, FluxOR thallium flux, dofetilide IC70; activation (rescue from dofetilide block), less the hit threshold, % at 10 µM; dofetilide IC70 present; 310,000 compounds, 0.51% hits; Voltage-gated inwardly rectifying potassium channel KCNH2 (Homo sapiens), Q12809;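 active = activation above the mean of controls blocked by dofetilide plus 5 SD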;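 also: thallium influx through hERG after potassium depolarization seen as dye fluorescence rise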
Kir21 inh – inhibitors of mouse Kir2.1 inward-rectifier potassium channel. Inward rectifier potassium channel 2 (Mus musculus), P35561. HEK293-Kir2.1, FluxOR thallium flux fluorescence; active compounds read low. B-score at 10 µM. 310,000 compounds, 0.85% hits. AID 1672, 2009;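 active = fluorescence ratio B-score at or below minus 3 SD of library scores, with starting-brightness B-score within 2 SD, cut at about -4.2 in these data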;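 also: channel flux triggered by added potassium and thallium sulfate stimulus; B-score of peak minus minimum fluorescence over baseline after thallium stimulus; more negative B-score means stronger Kir2.1 block with less thallium influx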
KCNK3 inh – human KCNK3 channel inhibitors, primary screen, CHO cells, FluxOR thallium flux, B-score; AID 602410, 2012; 340,000 compounds, 0.84% hits; B-score at 10 µM; FluxOR fluorescence; active compounds read low; Potassium channel subfamily K member 3 (Homo sapiens), O14649;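 active = B-score under library mean minus 4 SD, starting fluorescence ratio at most library mean plus 5 SD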;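 also: more negative B-score means stronger inhibition of thallium flux through KCNK3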
KCNQ1 inh valid – KCNQ1 potassium channel inhibitors, confirmation, cell-based, Tl flux, duplicate | shares compounds with KCNQ1 inh | KCNQ1 cell line, FluxOR thallium flux fluorescence | inhibition, % at 10 µM | 1,600 compounds, 93% hits | AID 588353, 2011;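 active = primary screen active, with duplicate mean exceeding buffer control mean plus 3 SD of buffer wells, cut at about 28% in these data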;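 also: 0% = buffer control ratio and 100% = XE991 inhibitor control ratio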
CHO Tl flux – thallium flux effects in parental CHO cells, counter-screen for KCNQ1 inhibitor project, cell-based, Tl flux. parental CHO-K1, FluxOR thallium flux fluorescence ratio; active compounds read low; zero means no signal rise above baseline. fluorescence ratio (Tl flux) at 10 µM. shares compounds with KCNQ1 inh. 1,600 compounds, 21% hits. AID 588366, 2011;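 active = mean of duplicate thallium-flux fluorescence ratios in parental host cells more than 5 SD below the buffer control mean, cut at about 0.38 in these data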;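 also: ratio is peak minus minimum fluorescence divided by baseline fluorescence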
KCNQ1 APC inh – KCNQ1 channel inhibitors, confirmation, orthogonal assay, cell-based, automated electrophysiology. calls only at 10 µM. 490 compounds, 20% hits. KCNQ1-CHO cells, automated patch clamp current. shares compounds with KCNQ1 inh;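 active = KCNQ1 current drop exceeding 3 SD of negative control wells, seen in both duplicate runs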;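 also: steady state current during a 2 s step from -80 to +40 mV; negative values mean current inhibition and positive values mean potentiation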
KCNQ2 inh – KCNQ2 channel inhibition, selectivity assay for KCNQ1 inhibitor project, cell-based; shares compounds with KCNQ1 inh; KCNQ2 cells, FluxOR thallium flux fluorescence; inhibition, % at 10 µM; 1,600 compounds, 71% hits;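 active = mean percent inhibition of the KCNQ2 thallium signal more than 5 SD above the buffer-only control wells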;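 also: KCNQ2 expressed in CHO cells; 0% = buffer control wells and 100% = XE-991 inhibitor control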
KCNQ1-KCNE1 inh – KCNQ1/KCNE1 channel inhibition, selectivity assay for KCNQ1 inhibitor project, CHO-K1 cells, thallium flux, FluxOR; shares compounds with KCNQ1 inh; 1,600 compounds, 77% hits; inhibition, % at 10 µM; AID 652147, 2013; FluxOR thallium flux fluorescence;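 active = mean percent inhibition of duplicate wells above the buffer-only control mean plus 3 SD of those controls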;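 also: 0% = buffer only wells and 100% = XE-991 inhibitor control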
Target sequence (P51787 whole entry, looked up): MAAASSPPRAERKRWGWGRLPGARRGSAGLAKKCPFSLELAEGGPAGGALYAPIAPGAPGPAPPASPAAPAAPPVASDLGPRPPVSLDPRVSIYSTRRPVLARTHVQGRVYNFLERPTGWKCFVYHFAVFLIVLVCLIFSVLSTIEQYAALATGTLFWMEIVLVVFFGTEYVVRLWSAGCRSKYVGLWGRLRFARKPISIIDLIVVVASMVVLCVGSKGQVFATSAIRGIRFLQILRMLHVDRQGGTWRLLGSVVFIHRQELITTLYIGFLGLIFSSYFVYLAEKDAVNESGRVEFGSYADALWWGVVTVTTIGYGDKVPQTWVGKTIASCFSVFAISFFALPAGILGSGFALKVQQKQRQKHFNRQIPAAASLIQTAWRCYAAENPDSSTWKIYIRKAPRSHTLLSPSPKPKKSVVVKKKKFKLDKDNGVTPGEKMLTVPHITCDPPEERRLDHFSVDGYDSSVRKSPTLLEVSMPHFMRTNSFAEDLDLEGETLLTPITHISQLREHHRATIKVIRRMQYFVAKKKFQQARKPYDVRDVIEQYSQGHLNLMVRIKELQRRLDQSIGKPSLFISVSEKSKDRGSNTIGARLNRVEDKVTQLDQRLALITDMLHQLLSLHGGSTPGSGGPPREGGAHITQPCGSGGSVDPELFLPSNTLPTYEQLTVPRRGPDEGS
An asterisk follows results filed as active; i = inactive; / = no result shown; + = active, no number. Rows were chosen to be rich in hits. Some 3.7% of all compounds tested hit in one or more screens of this group.

SMILES	KCNQ1 act	KCNK9 block	KCNQ1 inh	hERG rescue	Kir21 inh	KCNK3 inh	KCNQ1 inh valid	CHO Tl flux	KCNQ2 inh	KCNQ1-KCNE1 inh	others
Cc1ccc(S(=O)(=O)N(CC(=O)N=Nc2c(O)[nH]c3ccccc23)c2cccc(C)c2)cc1	i	i	7*	-3	0.63	i	76*	0.43	80%*	130%*
Cc1cccc(C)c1OCc1cc(C(=O)N2CCC(C3CCCCC3)C2)no1 (stereo not drawn)	i	i	7*	-7	-0.44	i	69*	0.44	i	110%*
O=c1c2ccccc2nc(SCc2cccc(F)c2)n1C1CCCC1	i	i	7*	-19	-1	i	96*	0.49	81%*	114%*	KCNQ1 APC inh=i
O/C=c1\ccc2cccc3nc(C(F)(F)F)nc1c23	i	-7.6*	19*	-8	-5.5	i	140*	0.31*	i	i
O=C(OCCN1C(=O)c2cccc3c(N4CCOCC4)ccc(c23)C1=O)c1ccc(Cl)cc1	i	i	10*	-19	-2.4	i	+	0.087*	i	i
COc1ccc(OC)c(Nc2nc(N(C)c3ccccc3)nc(N)c2[N+](=O)[O-])c1	i	i	i	-4	1.4	i	/	/	/	/
CCn1c(C(=O)O)c(CC(=O)N(C)c2ccc(OC)cc2OC)c2ccccc21	i	i	i	-6	0.01	i	/	/	/	/
Nc1nc(N)c(N=O)c(OCC2CCCCC2)n1	i	i	i	-4	-1.2	i	/	/	/	/
O=C(c1ccc(CS(=O)c2cccc(Cl)c2)o1)N1CCCCCC1 (stereo not drawn)	i	i	i	-2	-0.74	i	/	/	/	/
COc1ccc(S(=O)(=O)N2CCCCCC2)cc1	i	i	i	-12	-0.01	i	/	/	/	/
C=CCNc1nc2ccccc2nc1NS(=O)(=O)c1ccc(F)cc1	i	i	i	-9	0	i	/	/	/	/
O=C(Nc1ccc(Br)c(C(F)(F)F)c1)c1ccccc1	i	-7.7*	6*	-14	-1.5	i	125*	0.4	137%*	110%*	KCNQ1 APC inh=i
COc1cccc(CSc2nnc(-c3ccncc3)n2N)c1	i	i	i	-8	0.29	i	/	/	/	/
FC(F)(F)c1ccc(NC(=S)NC2CCCCC2)cc1	i	i	7*	-10	0.71	i	65*	0.52	59%*	37%*
Cc1cccc(OCC(=O)Nc2ccc3c(c2)nc(CCN2CCN(C)CC2)n3C)c1	i	i	9*	-5	-0.05	i	0	0.5	i	i
COC(=O)C(Cc1ccc(O)cc1)NC(=O)C12CC3CC(CC(C3)C1)C2 (stereo not drawn)	i	i	14*	-16	1.1	i	44*	0.46	i	i
CCCc1cc(C(=O)N2CCN(C(c3ccccc3)c3ccccc3)CC2)no1	i	i	10*	-11	-0.68	i	126*	0.4	106%*	162%*	KCNQ1 APC inh=i
CCCCN1C(=O)/C(=C2/Sc3ccc(OC)cc3N2CC)SC1=S	i	i	i	-1	0.42	i	/	/	/	/
Cc1cccc(OCC(=O)N(Cc2nnc(-c3ccccc3Cl)o2)C2CC2)c1	/	/	/	/	/	i	/	/	/	/
CCOc1ccccc1OCCCC(=O)Nc1cc(S(=O)(=O)N2CCOCC2)ccc1OC	/	/	/	/	/	i	/	/	/	/
COc1ccc(CCNC(=O)c2cccc(C(=O)NCCc3ccc(OC)cc3)n2)cc1	i	i	i	-9	0.86	i	/	/	/	/
CCc1ccccc1N1CCN(S(=O)(=O)c2ccc(F)c(C)c2)CC1	i	i	7*	-14	0.82	i	91*	0.44	80%*	91%*	KCNQ1 APC inh=i
CCCCCCn1nc(C(=O)N(CCCC)c2c(N)n(CCC)c(=O)[nH]c2=O)c2ccccc2c1=O	/	/	/	/	/	i	/	/	/	/
CC(C)C(NC(=O)c1c(F)cccc1F)C(=O)N1CCN(c2ccccc2F)CC1 (stereo not drawn)	i	i	i	-7	0.41	i	/	/	/	/
Cc1ccc(NC(=O)CSCC(=O)Nc2ccccc2N2CCCCC2)cc1	i	i	8*	-16	-2.1	i	114*	0.42	i	168%*	KCNQ1 APC inh=+
SMILES	KCNQ1 act	KCNK9 block	KCNQ1 inh	hERG rescue	Kir21 inh	KCNK3 inh	KCNQ1 inh valid	CHO Tl flux	KCNQ2 inh	KCNQ1-KCNE1 inh	others
CC(=O)N(C)c1ccc(OCC(O)COc2ccc(N(C)C(C)=O)cc2)cc1	i	i	i	-6	-0.03	i	/	/	/	/
Cc1csc2c(N3CCN(C(=O)Nc4ccccc4)CC3)ncnc12	i	i	i	-11	1.1	i	/	/	/	/
CCOc1ccc2nc(NC3=NC(C)(C)C=C(C)N3)nc(C)c2c1	i	i	10*	-16	-0.77	i	88*	0.52	i	92%*
CC(C)CCN1C(=O)c2cccc3c(N)ccc(c23)C1=O	i	i	24*	-42	-16	i	+	0.0055*	i	i
CCOCCCN(C(=O)Cn1nnc(-c2ccc(C)o2)n1)C(C(=O)NC1CCCC1)c1ccc(C)o1 (stereo not drawn)	i	i	i	-10	-0.46	i	/	/	/	/
COc1ccc(NC(=O)CCC(=O)Nc2nnc(C3CCCCC3)s2)c(OC)c1	i	i	i	-3	0.62	i	/	/	/	/
Cc1ccc(S(=O)(=O)Nc2ncnc3sc(C)c(C)c23)cc1	/	/	/	/	/	i	/	/	/	/

Compound activity (PubChem)
